In ChEMBL document CHEMBL1146380, “Synthesis, antimicrobial activity, and QSAR studies of furan-3-carboxamides” (2007):
In brackets after ≈: the same amount, converted by molar mass. Activity calls are given as the source filed them. No cut-off for these calls is given here.

How the values were obtained:
Staphylococcus aureus = test: Antimicrobial activity against Staphylococcus aureus ATCC 25923 by broth microdilution method; assay type: functional
Procedure, shortened: (§1)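 Bacteria grown overnight on Mueller–Hinton agar. Colonies were suspended in saline to McFarland turbidity (about 10^8 cfu/mL), diluted 1:100 in saline, then 1:20 in Mueller–Hinton broth, giving 5 · 10^4 cfu/mL per well. DMSO-dissolved compound was tested in twofold dilutions from 320 to 1.25 at 35 °C for 24 h. MIC was the lowest concentration with no visible turbidity (M7-A4). Bactericidal concentration was read by subculturing clear wells on Mueller–Hinton agar.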

[1] = system: Cryptococcus deneoformans; test: Antimicrobial activity against Cryptococcus neoformans var.neoformans serotype D ATCC 28952 by broth microdilution method; assay type: functional
Procedure, shortened: (§2)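 Organism grown on potato dextrose agar, with turbidity-standardized inoculum in RPMI 1640 broth (M27-A2). DMSO-dissolved compound was tested in twofold dilutions from 320 to 1.25 at 35 °C, incubated up to 72 h, in duplicate. MIC was the lowest concentration with no visible growth. Cidal concentration was read by subculturing 20 µL from clear wells on Sabouraud dextrose agar, incubated for the same period.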

Candida albicans = test: Antimicrobial activity against Candida albicans ATCC 44373 by broth microdilution method; assay type: functional
Procedure, shortened: (§3)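 Yeasts grown on potato dextrose agar. Inoculum was standardized by McFarland turbidity as for bacteria, into RPMI 1640 broth (M27-A2). DMSO-dissolved compound was tested in twofold dilutions from 320 to 1.25 at 35 °C for 24 h, in duplicate. MIC was the lowest concentration completely inhibiting visible growth. Fungicidal concentration was read by subculturing 20 µL from clear wells on Sabouraud dextrose agar at 35 °C.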

Aspergillus terreus = test: Antimicrobial activity against Aspergillus terreus isolate by broth microdilution method; assay type: functional
Aspergillus niger = test: Antimicrobial activity against Aspergillus niger isolate by broth microdilution method; assay type: functional
Fusarium solani = test: Antimicrobial activity against Fusarium solani isolate by broth microdilution method; assay type: functional
Rhizopus arrhizus = test: Antimicrobial activity against Rhizopus oryzae isolate by broth microdilution method; assay type: functional
Saccharomyces cerevisiae = test: Antimicrobial activity against Saccharomyces cerevisiae ATCC 2601 by broth microdilution method; assay type: functional; procedure, shortened: as §2
Aspergillus flavus = test: Antimicrobial activity against Aspergillus flavus isolate by broth microdilution method; assay type: functional
Nakaseomyces glabratus = test: Antimicrobial activity against Candida glabrata […] by broth microdilution method; assay type: functional; procedure, shortened: as §3
Sporothrix schenckii = test: Antimicrobial activity against Sporothrix schenckii ATCC 1146 by broth microdilution method; assay type: functional
[2] = (§4) Antimicrobial activity against Salmonella setubal ATCC 19196 by broth microdilution method; assay type: functional, Salmonella enterica subsp. enterica serovar Setubal; settings: Salmonella enterica; procedure, shortened: as §1
[3] = system: Salmonella enterica subsp. enterica serovar Setubal; test: as §4; assay type: functional; procedure, shortened: as §1
Scedosporium boydii = test: Antimicrobial activity against Pseudallescheria boydii isolate by broth microdilution method; assay type: functional
Pseudomonas aeruginosa = test: Antimicrobial activity against Pseudomonas aeruginosa ATCC 27853 by broth microdilution method; assay type: functional; procedure, shortened: as §1
Escherichia coli = test: Antimicrobial activity against Escherichia coli ATCC 25922 by broth microdilution method; assay type: functional; procedure, shortened: as §1
Klebsiella pneumoniae = test: Antimicrobial activity against Klebsiella pneumoniae ATCC 1003 by broth microdilution method; assay type: functional; procedure, shortened: as §1
Prototheca zopfii = test: Antimicrobial activity against Prototheca zopfii by broth microdilution method; assay type: functional; procedure, shortened: as §2
Candida dubliniensis = test: Antimicrobial activity against Candida dubliniensis CBS 7987 by broth microdilution method; assay type: functional; procedure, shortened: as §3
Aspergillus fumigatus = test: Antimicrobial activity against Aspergillus fumigatus isolate by broth microdilution method; assay type: functional

For `O=C(NNc1ccccc1)c1ccoc1`, the Activity (Staphylococcus aureus) was “inactive”, the MIC (Staphylococcus aureus) was 320 µg/mL (≈ 1580 µM) and the MFC [1] was 160 µg/mL (≈ 791 µM). For the same compound, the MIC [1] was 160 µg/mL (≈ 791 µM), the MFC (Candida albicans) was 320 µg/mL (≈ 1580 µM) and the MIC (Candida albicans) was 320 µg/mL (≈ 1580 µM). It also gave an MFC (Aspergillus terreus) of 40 µg/mL (≈ 198 µM), an MIC (Aspergillus terreus) of 40 µg/mL (≈ 198 µM) and an MFC (Aspergillus niger) of 40 µg/mL (≈ 198 µM). The MIC (Aspergillus niger) was 20 µg/mL (≈ 98.9 µM), the MFC (Fusarium solani) was 2.5 µg/mL (≈ 12.4 µM) and the MIC (Fusarium solani) was 2.5 µg/mL (≈ 12.4 µM). For the same compound, the MFC (Rhizopus arrhizus) was 320 µg/mL (≈ 1580 µM), the MIC (Rhizopus arrhizus) was 320 µg/mL (≈ 1580 µM) and the MFC (Saccharomyces cerevisiae) was 320 µg/mL (≈ 1580 µM). The MIC (Saccharomyces cerevisiae) was 320 µg/mL (≈ 1580 µM), the MFC (Aspergillus flavus) was 20 µg/mL (≈ 98.9 µM) and the MIC (Aspergillus flavus) was 10 µg/mL (≈ 49.5 µM). For the same compound, the Activity (Nakaseomyces glabratus) was “inactive”, the MIC (Nakaseomyces glabratus) was 320 µg/mL (≈ 1580 µM) and the MFC (Sporothrix schenckii) was 320 µg/mL (≈ 1580 µM). For the same compound, the MIC (Sporothrix schenckii) was 10 µg/mL (≈ 49.5 µM), the MIC [2] was 320 µg/mL (≈ 1580 µM) and the Activity [3] was “inactive”. For the same compound, the MFC (Scedosporium boydii) was 320 µg/mL (≈ 1580 µM), the MIC (Scedosporium boydii) was 10 µg/mL (≈ 49.5 µM) and the Activity (Pseudomonas aeruginosa) was “inactive”. For the same compound, the MIC (Pseudomonas aeruginosa) was 320 µg/mL (≈ 1580 µM), the Activity (Escherichia coli) was “inactive” and the MIC (Escherichia coli) was 320 µg/mL (≈ 1580 µM). For the same compound, the Activity (Klebsiella pneumoniae) was “inactive”, the MIC (Klebsiella pneumoniae) was 320 µg/mL (≈ 1580 µM) and the MFC (Prototheca zopfii) was 320 µg/mL (≈ 1580 µM). The MIC (Prototheca zopfii) was 160 µg/mL (≈ 791 µM), the MFC (Candida dubliniensis) was 320 µg/mL (≈ 1580 µM) and the MIC (Candida dubliniensis) was 320 µg/mL (≈ 1580 µM). It also gave an MFC (Aspergillus fumigatus) of 20 µg/mL (≈ 98.9 µM) and an MIC (Aspergillus fumigatus) of 20 µg/mL (≈ 98.9 µM).
In the case of `N=C(NC(=O)c1ccoc1)c1ccccc1`, the Activity (Staphylococcus aureus) is reported as “inactive”, the MIC (Staphylococcus aureus) is reported as 320 µg/mL (≈ 1490 µM) and the MFC [1] is reported as 320 µg/mL (≈ 1490 µM). For the same compound, the MIC [1] was 160 µg/mL (≈ 747 µM), the Activity (Candida albicans) was “inactive” and the MFC (Aspergillus terreus) was 320 µg/mL (≈ 1490 µM). For the same compound, the MIC (Aspergillus terreus) was 320 µg/mL (≈ 1490 µM), the Activity (Aspergillus niger) was “inactive” and the MIC (Aspergillus niger) was 320 µg/mL (≈ 1490 µM). The Activity (Fusarium solani) was “inactive”, the MIC (Fusarium solani) was 320 µg/mL (≈ 1490 µM) and the MFC (Rhizopus arrhizus) was 320 µg/mL (≈ 1490 µM). For the same compound, the MIC (Rhizopus arrhizus) was 320 µg/mL (≈ 1490 µM), the Activity (Saccharomyces cerevisiae) was “inactive” and the Activity (Aspergillus flavus) was “inactive”. The Activity (Nakaseomyces glabratus) was “inactive”, the MFC (Sporothrix schenckii) was 320 µg/mL (≈ 1490 µM) and the MIC (Sporothrix schenckii) was 320 µg/mL (≈ 1490 µM). The MIC [2] was 320 µg/mL (≈ 1490 µM), the Activity [3] was “inactive” and the MFC (Scedosporium boydii) was 160 µg/mL (≈ 747 µM). For the same compound, the MIC (Scedosporium boydii) was 160 µg/mL (≈ 747 µM), the Activity (Pseudomonas aeruginosa) was “inactive” and the MIC (Pseudomonas aeruginosa) was 320 µg/mL (≈ 1490 µM). The Activity (Escherichia coli) was “inactive”, the MIC (Escherichia coli) was 320 µg/mL (≈ 1490 µM) and the Activity (Klebsiella pneumoniae) was “inactive”. It also gave an MIC (Klebsiella pneumoniae) of 320 µg/mL (≈ 1490 µM), an MFC (Prototheca zopfii) of 320 µg/mL (≈ 1490 µM) and an MIC (Prototheca zopfii) of 160 µg/mL (≈ 747 µM). The Activity (Candida dubliniensis) was “inactive”, the MFC (Aspergillus fumigatus) was 320 µg/mL (≈ 1490 µM) and the MIC (Aspergillus fumigatus) was 320 µg/mL (≈ 1490 µM).
For `O=C(NCc1ccccn1)c1ccoc1`, the Activity (Staphylococcus aureus) was “inactive”, the MIC (Staphylococcus aureus) was 320 µg/mL (≈ 1580 µM) and the Activity [1] was “inactive”. For the same compound, the MIC [1] was 320 µg/mL (≈ 1580 µM), the Activity (Candida albicans) was “inactive” and the Activity (Aspergillus terreus) was “inactive”. For the same compound, the MIC (Aspergillus terreus) was 320 µg/mL (≈ 1580 µM), the Activity (Aspergillus niger) was “inactive” and the Activity (Fusarium solani) was “inactive”. For the same compound, the MIC (Fusarium solani) was 320 µg/mL (≈ 1580 µM), the Activity (Rhizopus arrhizus) was “inactive” and the MIC (Rhizopus arrhizus) was 320 µg/mL (≈ 1580 µM). The Activity (Saccharomyces cerevisiae) was “inactive”, the MFC (Aspergillus flavus) was 320 µg/mL (≈ 1580 µM) and the MIC (Aspergillus flavus) was 320 µg/mL (≈ 1580 µM). For the same compound, the Activity (Nakaseomyces glabratus) was “inactive”, the Activity (Sporothrix schenckii) was “inactive” and the MIC (Sporothrix schenckii) was 320 µg/mL (≈ 1580 µM). The MIC [2] was 320 µg/mL (≈ 1580 µM), the Activity [3] was “inactive” and the MFC (Scedosporium boydii) was 320 µg/mL (≈ 1580 µM). The MIC (Scedosporium boydii) was 320 µg/mL (≈ 1580 µM), the Activity (Pseudomonas aeruginosa) was “inactive” and the MIC (Pseudomonas aeruginosa) was 320 µg/mL (≈ 1580 µM). For the same compound, the Activity (Escherichia coli) was “inactive”, the MIC (Escherichia coli) was 320 µg/mL (≈ 1580 µM) and the Activity (Klebsiella pneumoniae) was “inactive”. For the same compound, the MIC (Klebsiella pneumoniae) was 320 µg/mL (≈ 1580 µM), the Activity (Prototheca zopfii) was “inactive” and the MIC (Prototheca zopfii) was 320 µg/mL (≈ 1580 µM). The Activity (Candida dubliniensis) was “inactive” and the Activity (Aspergillus fumigatus) was “inactive”.
With `O=C(NCCC1CCN(Cc2ccccc2)CC1)c1ccoc1` the MIC (Staphylococcus aureus) was 40 µg/mL (≈ 128 µM), the MBC (Staphylococcus aureus; read-out: MFC) was 160 µg/mL (≈ 512 µM) and the Activity [1] was “inactive”. It also gave an MIC [1] of 320 µg/mL (≈ 1020 µM), an MFC (Candida albicans) of 320 µg/mL (≈ 1020 µM) and an MIC (Candida albicans) of 160 µg/mL (≈ 512 µM). For the same compound, the Activity (Aspergillus terreus) was “inactive”, the MIC (Aspergillus terreus) was 320 µg/mL (≈ 1020 µM) and the Activity (Aspergillus niger) was “inactive”. For the same compound, the MIC (Aspergillus niger) was 320 µg/mL (≈ 1020 µM), the Activity (Fusarium solani) was “inactive” and the MIC (Fusarium solani) was 320 µg/mL (≈ 1020 µM). The Activity (Rhizopus arrhizus) was “inactive”, the MIC (Rhizopus arrhizus) was 320 µg/mL (≈ 1020 µM) and the MFC (Saccharomyces cerevisiae) was 160 µg/mL (≈ 512 µM). The MIC (Saccharomyces cerevisiae) was 80 µg/mL (≈ 256 µM), the Activity (Aspergillus flavus) was “inactive” and the MIC (Aspergillus flavus) was 320 µg/mL (≈ 1020 µM). For the same compound, the MFC (Nakaseomyces glabratus) was 320 µg/mL (≈ 1020 µM), the MIC (Nakaseomyces glabratus) was 320 µg/mL (≈ 1020 µM) and the Activity (Sporothrix schenckii) was “inactive”. The MIC (Sporothrix schenckii) was 20 µg/mL (≈ 64 µM), the MIC [2] was 320 µg/mL (≈ 1020 µM) and the Activity [3] was “inactive”. For the same compound, the MFC (Scedosporium boydii) was 80 µg/mL (≈ 256 µM), the MIC (Scedosporium boydii) was 40 µg/mL (≈ 128 µM) and the Activity (Pseudomonas aeruginosa) was “inactive”. For the same compound, the MIC (Pseudomonas aeruginosa) was 20 µg/mL (≈ 64 µM), the MBC (Escherichia coli) was 320 µg/mL (≈ 1020 µM) and the MIC (Escherichia coli) was 160 µg/mL (≈ 512 µM). For the same compound, the MIC (Klebsiella pneumoniae) was 160 µg/mL (≈ 512 µM), the MBC (Klebsiella pneumoniae; read-out: MFC) was 320 µg/mL (≈ 1020 µM) and the MFC (Prototheca zopfii) was 320 µg/mL (≈ 1020 µM). The MIC (Prototheca zopfii) was 320 µg/mL (≈ 1020 µM), the MFC (Candida dubliniensis) was 160 µg/mL (≈ 512 µM) and the MIC (Candida dubliniensis) was 160 µg/mL (≈ 512 µM). The Activity (Aspergillus fumigatus) was “inactive” and the MIC (Aspergillus fumigatus) was 320 µg/mL (≈ 1020 µM).
